Published values from different studies.
MAL12: Alpha-glucosidase MAL12 (MAL12, Saccharomyces cerevisiae S288c, UniProt P53341)
MAP3K7: Mitogen-activated protein kinase kinase kinase 7 (MAP3K7, Homo sapiens, UniProt O43318)

O=C1C[C@@H](c2ccc(O)cc2)Oc2c(Br)c(O)c(Br)c(O)c21  inhibition (MAL12; enzyme activity, inhibitor, absorbance; 50 µM): 80.5%
CCCCC(=O)Nc1ccc(-c2ccc3ncn(CCC)c(=O)c3c2)cn1  remaining binding (Wee1-like protein kinase 2 (WEE2, Homo sapiens, UniProt P0C1S8); binding, competition with immobilised ligand; 0.5 µM): 100%
CCCCCCCCCCCCCC(=O)OCC(C)(C)CC1=C(O)C(=O)c2ccccc2C1=O  inhibition (MAL12; enzyme activity, inhibitor; 50 µM): > 70%
O=c1cc(-c2ccc(O)c(O)c2)oc2cc(O)cc(O)c12  inhibition (MAL12; enzyme activity, inhibitor, absorbance; 50 µM): 34.4%
CS(=O)(=NC#N)c1ccccc1Nc1nc(Nc2ccnc(CO)c2)ncc1Cl (stereo not drawn)  remaining activity (MAP3K7; enzyme activity, inhibitor; 1 µM): 80.5%
COc1cc(O)c2c(c1)O[C@H](c1ccccc1)CC2=O  inhibition (MAL12; enzyme activity, inhibitor, absorbance; 50 µM): 15.1%
C#Cc1cnc(Nc2ccc(CO)cc2)nc1Nc1ccccc1C(=O)NC  remaining activity (MAP3K7; enzyme activity, inhibitor; 1 µM): 76.9%
Nc1ncnc2c1ncn2[C@@H]1O[C@H](COP(=O)(O)OP(=O)(O)OP(=O)(O)O)[C@@H](O)[C@H]1O  Km (Hexokinase HKDC1 (Homo sapiens, UniProt Q2TB90); enzyme activity, substrate; pH 8): 410 µM
O=c1cc(-c2ccccc2)oc2cc(O)cc(O)c12  inhibition (MAL12; enzyme activity, inhibitor, absorbance; 50 µM): 31.2%
C#Cc1cnc(Nc2ccnc(CO)c2)nc1Nc1ccccc1S(C)(=O)=NC#N (stereo not drawn)  remaining activity (MAP3K7; enzyme activity, inhibitor; 1 µM): 78.9%
C1=C/COCc2cc(ccc2OCCN2CCCC2)Nc2nccc(n2)-c2cccc(c2)COC/1  remaining binding (Mitotic checkpoint serine/threonine-protein kinase BUB1 (BUB1, Homo sapiens, UniProt O43683); binding; 0.1 µM): 91%
COc1cc2c3c(c1OC)-c1c(OC)ccc(NC(C)=O)c1CC3N(C)CC2 (stereo not drawn)  inhibition (Alpha-1A adrenergic receptor (ADRA1A, Homo sapiens, UniProt P35348); ligand displacement, radioligand; 10 µM): 10%
